Reference: ChEMBL document CHEMBL1140158, “Soluble 3',6-substituted indirubins with enhanced selectivity toward glycogen synthase kinase -3 alter circadian period” (J Med Chem, 2008)
The source made the active and inactive calls. The calls are words filed in the database; no cut-off is given here.

Key:
[1] = Inhibition of human recombinant CDK5/p25 expressed in Escherichia coli
SH-SY5Y = test: Cytotoxicity against human SH-SY5Y cells after 48 hrs by MTS reduction assay; format: cell-based
[2] = Solubility in water; format: physicochemical
How it was run: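 Excess solid in double-distilled water was sonicated 5 min, then stirred overnight to equilibrium at 25 ± 0.1 °C and centrifuged. Supernatant absorbance was read at 515–518 nm and quantified against per-compound standard reference curves.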

[3] = Dissociation constant, pKa of the compound; format: physicochemical
[4] = Lipophilicity, log D of the compound; format: physicochemical; conditions: octanol/water
[5] = tested on: Glycogen synthase kinase-3 (Sus scrofa); test: Inhibition of pig GSK3alpha/beta
[6] = target: T1, Glycogen synthase kinase-3 (Homo sapiens, UniProt P49840+P49841); test: Inhibition of GSK3-mediated beta-catenin phosphorylation in human SH-SY5Y cells in presence of MG132 by Western blot analysis
[7] = target: T1, Glycogen synthase kinase-3; test: Inhibition of GSK3-mediated beta-catenin phosphorylation in human SH-SY5Y cells in presence of MG132 by ELISA
Rat1 = test: Effect on circadian rhythm in Pper2::Fluc transfected Rat1 cells assessed as shortening of period length at 10 uM; format: functional, cell-based; conditions: Rattus norvegicus
How it was run: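 Rat-1 fibroblasts stably carrying PPer2::Fluc, grown to confluence, synchronized with 0.1 μM dexamethasone (1 h in Experimental, 2 h in legend), then moved to phenol-red-free assay medium with 0.1 mM luciferin. Compounds at 10 μM added before dish sealing and left continuously; DMSO solvent control. Luminescence recorded 4–5 days or more; period derived by regression analysis.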

T1 sequence (P49840 whole entry, looked up): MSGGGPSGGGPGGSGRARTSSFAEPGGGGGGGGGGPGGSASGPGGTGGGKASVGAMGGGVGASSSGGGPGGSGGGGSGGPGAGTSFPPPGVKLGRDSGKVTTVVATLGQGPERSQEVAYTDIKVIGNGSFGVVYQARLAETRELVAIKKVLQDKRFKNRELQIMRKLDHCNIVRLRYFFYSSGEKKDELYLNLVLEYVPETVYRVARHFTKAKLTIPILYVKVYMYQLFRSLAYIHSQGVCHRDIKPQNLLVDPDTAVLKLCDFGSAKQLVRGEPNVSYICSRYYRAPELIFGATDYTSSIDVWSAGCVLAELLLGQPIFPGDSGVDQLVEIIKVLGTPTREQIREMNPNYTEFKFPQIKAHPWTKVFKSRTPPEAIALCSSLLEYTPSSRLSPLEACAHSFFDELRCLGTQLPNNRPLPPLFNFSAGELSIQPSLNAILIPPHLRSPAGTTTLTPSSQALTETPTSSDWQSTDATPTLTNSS
T1 sequence (P49841 whole entry, looked up): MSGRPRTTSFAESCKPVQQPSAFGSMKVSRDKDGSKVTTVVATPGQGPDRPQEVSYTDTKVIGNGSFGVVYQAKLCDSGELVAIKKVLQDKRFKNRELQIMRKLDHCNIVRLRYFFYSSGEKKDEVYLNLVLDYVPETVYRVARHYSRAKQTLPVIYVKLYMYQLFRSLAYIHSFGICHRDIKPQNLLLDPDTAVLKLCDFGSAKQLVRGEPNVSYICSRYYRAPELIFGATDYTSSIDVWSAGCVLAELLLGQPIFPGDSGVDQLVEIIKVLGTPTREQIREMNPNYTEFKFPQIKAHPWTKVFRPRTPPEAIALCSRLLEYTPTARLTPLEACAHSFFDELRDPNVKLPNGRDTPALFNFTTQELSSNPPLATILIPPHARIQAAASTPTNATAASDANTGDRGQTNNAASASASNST

SMILES	IC50 [1] [nM]	IC50 (SH-SY5Y; Homo sapiens, SH-SY5Y, 48 h) [nM]	solubility thermodynamic [2] [µg/mL]	pKa [3]	logD [4]	IC50 [5] [nM]	other results
O=C1Nc2cc(Br)ccc2/C1=C1/Nc2ccccc2/C1=N\OCCO	> 10000	> 100000	–	–	–	–	–
Cl.Cl.O=C1Nc2cc(Br)ccc2/C1=C1/Nc2ccccc2/C1=N\OCCN1CCN(CCO)CC1	–	–	1140	7.65	1.41	–	–
O=C1Nc2cc(Br)ccc2/C1=C1/Nc2ccccc2/C1=N\OCCBr	> 10000	> 100000	–	–	–	140	–
O=C1Nc2cc(Br)ccc2/C1=C1/Nc2ccccc2/C1=N\OCCN(CCO)CCO	–	6600	–	–	–	–	–
Cl.Cl.O=C1Nc2cc(Br)ccc2/C1=C1/Nc2ccccc2/C1=N\OCCN1CCN(CCOCCO)CC1	330	97600	4250	7.58	1.46	33	–
COCCN1CCN(CCO/N=C2/C(=C3/C(=O)Nc4cc(Br)ccc43)Nc3ccccc32)CC1.Cl.Cl	400	> 100000	570	7.47	1.9	20	–
Cn1c(O)c(-c2[nH]c3ccccc3c2N=O)c2ccc(Br)cc21	–	–	–	–	–	–	Activity [6]: inactive
COCCN1CCN(CCO/N=C2/C(=C3/C(=O)Nc4cc(Br)ccc43)Nc3ccccc32)CC1	500	–	–	–	–	11	–
O=C1Nc2cc(Br)ccc2/C1=C1/Nc2ccccc2/C1=N\OCC(O)CO (stereo unspecified)	25	940	–	–	–	34	–
Cl.Cl.O=C1Nc2cc(Br)ccc2/C1=C1/Nc2ccccc2/C1=N\OCCN1CCNCC1	180	–	1610	8.85	-0.87	–	IC50 [7]: 220 nM; IC50 (SH-SY5Y; sh-sy5y): 5900 nM
Cl.O=C1Nc2cc(Br)ccc2/C1=C1/Nc2ccccc2/C1=N\OCCN1CCCC1	100	4200	195	9.18	1.16	54	–
O=C1Nc2cc(Br)ccc2/C1=C1/Nc2ccccc2/C1=N\OCCN1CCN(CCOCCO)CC1 [listing 1 of 2 here]	–	–	–	–	–	–	Activity (Rat1): Active
Cl.O=C1Nc2cc(Br)ccc2/C1=C1/Nc2ccccc2/C1=N\OCCN(CCO)CCO	–	–	–	–	–	–	IC50 [7]: 320 nM
O=C1Nc2cc(Br)ccc2/C1=C1/Nc2ccccc2/C1=N\OCCN1CCNCC1	–	–	–	–	–	–	IC50 [7]: 150 nM; IC50 (SH-SY5Y; sh-sy5y): 13200 nM
O=C1Nc2cc(Br)ccc2/C1=C1/Nc2ccccc2/C1=N\OCCN1CCCC1	130	–	–	–	–	26	IC50 (SH-SY5Y; sh-sy5y): 5500 nM
CCN(CC)CCO/N=C1/C(=C2/C(=O)Nc3cc(Br)ccc32)Nc2ccccc21.Cl	40	> 100000	192	9.38	1.19	27	–
CCN(CC)C(=O)O/N=C1/C(=C2/C(=O)Nc3cc(Br)ccc32)Nc2ccccc21	10000	> 100000	–	–	–	30	–
CN(C)CCO/N=C1/C(=C2/C(=O)Nc3cc(Br)ccc32)Nc2ccccc21.Cl	–	–	141	8.59	1.69	–	–
CCN(CC)CCO/N=C1/C(=C2/C(=O)Nc3cc(Br)ccc32)Nc2ccccc21	20	–	–	–	–	35	IC50 (SH-SY5Y; sh-sy5y): 78000 nM
O=C1Nc2cc(Br)ccc2/C1=C1/Nc2ccccc2/C1=N\OCCN1CCN(CCO)CC1	–	–	–	–	–	–	IC50 [7]: 700 nM
O=C1Nc2cc(Br)ccc2/C1=C1/Nc2ccccc2/C1=N\OCCN1CCN(CCOCCO)CC1 [listing 2 of 2 here]	310	–	–	–	–	14	IC50 [7]: 2900 nM
CN(CCO/N=C1/C(=C2/C(=O)Nc3cc(Br)ccc32)Nc2ccccc21)CC(O)CO (stereo unspecified)	240	5800	–	–	–	67	–
CN1CCN(CCO/N=C2/C(=C3/C(=O)Nc4cc(Br)ccc43)Nc3ccccc32)CC1.Cl.Cl	300	5400	1500	7.65	1.74	5	–
CN1CCN(CCO/N=C2/C(=C3/C(=O)Nc4cc(Br)ccc43)Nc3ccccc32)CC1	400	–	–	–	–	7	–
